Measurements: ChEMBL document CHEMBL1157665, “Novel 4-thiazolidinone derivatives as potential antifungal and antibacterial drugs” (2010)
Values after ≈ are worked out from the molar mass of the structure shown.

What was measured:
Aspergillus niger [1] = assay: Antifungal activity against Aspergillus niger ATCC 6275 after 72 hrs by serial sub-cultivation method; assay type: functional; conditions: ATCC 6275, 72 h
In short: (§1)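 MFC was found by serial sub-cultivation of 2 µl into plates holding 100 µl broth per well, then incubation 72 h at 28 °C. MFC is the lowest concentration with no visible growth, taken as 99.5% killing of the original inoculum. Spore inocula came from malt agar cultures washed with 0.85% saline and 0.1% Tween 80.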

Aspergillus versicolor [2] = assay: Antifungal activity against Aspergillus versicolor ATCC 11730 after 72 hrs by serial dilution method; assay type: functional; conditions: ATCC 11730, 72 h
In short: (§2)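 Fungi were kept on malt agar at 4 °C and sub-cultured monthly. Spores were washed off the agar with sterile 0.85% saline containing 0.1% Tween 80 (v/v). Modified microdilution in 96-well plates. MIC is the lowest concentration with no visible growth under the binocular microscope. Inoculum checked on malt agar for contamination and validity.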

Aspergillus versicolor [3] = assay: Antifungal activity against Aspergillus versicolor ATCC 11730 after 72 hrs by serial sub-cultivation method; assay type: functional; conditions: ATCC 11730, 72 h; in short: as §1
Aspergillus flavus [4] = assay: Antifungal activity against Aspergillus flavus ATCC 9643 after 72 hrs by serial dilution method; assay type: functional; conditions: ATCC 9643, 72 h; in short: as §2
Aspergillus flavus [5] = assay: Antifungal activity against Aspergillus flavus ATCC 9643 after 72 hrs by serial sub-cultivation method; assay type: functional; conditions: ATCC 9643, 72 h; in short: as §1
Fulvia fulva [6] = assay: Antifungal activity against Fulvia fulva TK 5318 after 72 hrs by serial dilution method; assay type: functional; conditions: TK 5318, 72 h; in short: as §2
Fulvia fulva [7] = assay: Antifungal activity against Fulvia fulva TK 5318 after 72 hrs by serial sub-cultivation method; assay type: functional; conditions: TK 5318, 72 h; in short: as §1
Bacillus cereus [8] = assay: Antibacterial activity against Bacillus cereus clinical isolate after 24 hrs; assay type: functional
In short: (§3)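 Broth microdilution MIC in 96-well plates. Compounds in LB broth with bacterial inoculum of 1.0 × 10^4 cfu per well, from suspensions adjusted with sterile saline to 1.0 × 10⁵ CFU/ml. Incubated 24 h at […] as printed. MIC taken as the lowest concentration with no visible growth under the binocular microscope. OD at 655 nm also read against blank. Streptomycin and ampicillin as positive controls. Duplicate, repeated three times.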

Bacillus cereus [9] = assay: Antibacterial activity against Bacillus cereus clinical isolate after 72 hrs by serial sub-cultivation method; assay type: functional
In short: (§4)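 MBC was found by serial sub-cultivation of 2 µl from the MIC wells into plates holding 100 µl broth per well, then incubation for 72 h. MBC is the lowest concentration with no visible growth, i.e. 99.5% killing of the original inoculum. Bacterial inoculum was 1.0 × 10^4 cfu per well in LB broth. Duplicate, repeated three times.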

Micrococcus flavus [10] = assay: Antibacterial activity against Micrococcus flavus ATCC 10240 after 24 hrs; assay type: functional; conditions: ATCC 10240, 24 h; in short: as §3
Micrococcus flavus [11] = assay: Antibacterial activity against Micrococcus flavus ATCC 10240 after 72 hrs by serial sub-cultivation method; assay type: functional; conditions: ATCC 10240, 72 h; in short: as §4
Staphylococcus aureus [12] = assay: Antibacterial activity against Staphylococcus aureus ATCC 6538 after 24 hrs; assay type: functional; conditions: ATCC 6538, 24 h; in short: as §3
Staphylococcus aureus [13] = assay: Antibacterial activity against Staphylococcus aureus ATCC 6538 after 72 hrs by serial sub-cultivation method; assay type: functional; conditions: ATCC 6538, 72 h; in short: as §4
Escherichia coli [14] = assay: Antibacterial activity against Escherichia coli ATCC 35210 after 24 hrs; assay type: functional; conditions: ATCC 35210, 24 h; in short: as §3
Escherichia coli [15] = assay: Antibacterial activity against Escherichia coli ATCC 35210 after 72 hrs by serial sub-cultivation method; assay type: functional; conditions: ATCC 35210, 72 h; in short: as §4
Pseudomonas aeruginosa [16] = assay: Antibacterial activity against Pseudomonas aeruginosa ATCC 27853 after 24 hrs; assay type: functional; conditions: ATCC 27853, 24 h; in short: as §3
Pseudomonas aeruginosa [17] = assay: Antibacterial activity against Pseudomonas aeruginosa ATCC 27853 after 72 hrs by serial sub-cultivation method; assay type: functional; conditions: ATCC 27853, 72 h; in short: as §4
Proteus mirabilis [18] = assay: Antibacterial activity against Proteus mirabilis after 24 hrs; assay type: functional; in short: as §3
Proteus mirabilis [19] = assay: Antibacterial activity against Proteus mirabilis after 72 hrs by serial sub-cultivation method; assay type: functional; in short: as §4
Salmonella typhimurium [20] = assay: Antibacterial activity against Salmonella Typhimurium ATCC 13311 after 24 hrs; assay type: functional, Salmonella enterica subsp. enterica serovar Typhimurium; conditions: Salmonella enterica, ATCC 13311, 24 h; in short: as §3
Salmonella typhimurium [21] = assay: Antibacterial activity against Salmonella Typhimurium ATCC 13311 after 72 hrs by serial sub-cultivation method; assay type: functional, Salmonella enterica subsp. enterica serovar Typhimurium; conditions: Salmonella enterica, ATCC 13311, 72 h; in short: as §4
Listeria monocytogenes [22] = assay: Antibacterial activity against Listeria monocytogenes NCTC 7973 after 24 hrs; assay type: functional; conditions: NCTC 7973, 24 h; in short: as §3
Listeria monocytogenes [23] = assay: Antibacterial activity against Listeria monocytogenes NCTC 7973 after 72 hrs by serial sub-cultivation method; assay type: functional; conditions: NCTC 7973, 72 h; in short: as §4
Talaromyces funiculosus [24] = assay: Antifungal activity against Penicillium funiculosum ATCC 36839 after 72 hrs by serial dilution method; assay type: functional; conditions: ATCC 36839, 72 h; in short: as §2
Talaromyces funiculosus [25] = assay: Antifungal activity against Penicillium funiculosum ATCC 36839 after 72 hrs by serial sub-cultivation method; assay type: functional; conditions: ATCC 36839, 72 h; in short: as §1
Penicillium ochrochloron [26] = assay: Antifungal activity against Penicillium ochrochloron ATCC 9112 after 72 hrs by serial dilution method; assay type: functional; conditions: ATCC 9112, 72 h; in short: as §2
Penicillium ochrochloron [27] = assay: Antifungal activity against Penicillium ochrochloron ATCC 9112 after 72 hrs by serial sub-cultivation method; assay type: functional; conditions: ATCC 9112, 72 h; in short: as §1
Trichoderma viride [28] = assay: Antifungal activity against Trichoderma viride IAM 5061 after 72 hrs by serial dilution method; assay type: functional; conditions: IAM 5061, 72 h; in short: as §2
Trichoderma viride [29] = assay: Antifungal activity against Trichoderma viride IAM 5061 after 72 hrs by serial sub-cultivation method; assay type: functional; conditions: IAM 5061, 72 h; in short: as §1
Aspergillus niger [30] = assay: Antifungal activity against Aspergillus niger ATCC 6275 after 72 hrs by serial dilution method; assay type: functional; conditions: ATCC 6275, 72 h; in short: as §2
Aspergillus fumigatus [31] = assay: Antifungal activity against Aspergillus fumigatus plant isolate after 72 hrs by serial dilution method
Aspergillus fumigatus [32] = assay: Antifungal activity against Aspergillus fumigatus plant isolate after 72 hrs by serial sub-cultivation method

O=C1N/C(=N/c2nc(C34CC5CC(CC(C5)C3)C4)cs2)S/C1=C\c1ccc(Cl)cc1
MFC (Aspergillus niger [1]): 21.9 µM (≈ 9.99 µg/mL)
MIC (Aspergillus versicolor [2]): 16.4 µM (≈ 7.48 µg/mL)
MFC (Aspergillus versicolor [3]): 21.9 µM (≈ 9.99 µg/mL)
MIC (Aspergillus flavus [4]): 11 µM (≈ 5.02 µg/mL)
MFC (Aspergillus flavus [5]): 21.9 µM (≈ 9.99 µg/mL)
MIC (Fulvia fulva [6]): 11 µM (≈ 5.02 µg/mL)
MFC (Fulvia fulva [7]): 16.4 µM (≈ 7.48 µg/mL)
MIC (Bacillus cereus [8]): 16.4 µM (≈ 7.48 µg/mL)
MBC (Bacillus cereus [9]): 21.9 µM (≈ 9.99 µg/mL)
MIC (Micrococcus flavus [10]): 11 µM (≈ 5.02 µg/mL)
MBC (Micrococcus flavus [11]): 21.9 µM (≈ 9.99 µg/mL)
MIC (Staphylococcus aureus [12]): 21.9 µM (≈ 9.99 µg/mL)
MBC (Staphylococcus aureus [13]): 43.8 µM (≈ 20 µg/mL)
MIC (Escherichia coli [14]): 21.9 µM (≈ 9.99 µg/mL)
MBC (Escherichia coli [15]): 43.8 µM (≈ 20 µg/mL)
MIC (Pseudomonas aeruginosa [16]): 21.9 µM (≈ 9.99 µg/mL)
MBC (Pseudomonas aeruginosa [17]): 43.8 µM (≈ 20 µg/mL)
MIC (Proteus mirabilis [18]): 43.8 µM (≈ 20 µg/mL)
MBC (Proteus mirabilis [19]): 65.7 µM (≈ 30 µg/mL)
MIC (Salmonella typhimurium [20]): 21.9 µM (≈ 9.99 µg/mL)
MBC (Salmonella typhimurium [21]): 43.8 µM (≈ 20 µg/mL)
MIC (Listeria monocytogenes [22]): 21.9 µM (≈ 9.99 µg/mL)
MBC (Listeria monocytogenes [23]): 43.8 µM (≈ 20 µg/mL)
MIC (Talaromyces funiculosus [24]): 11 µM (≈ 5.02 µg/mL)
MFC (Talaromyces funiculosus [25]): 21.9 µM (≈ 9.99 µg/mL)
MIC (Penicillium ochrochloron [26]): 16.4 µM (≈ 7.48 µg/mL)
MFC (Penicillium ochrochloron [27]): 21.9 µM (≈ 9.99 µg/mL)
MIC (Trichoderma viride [28]): 11 µM (≈ 5.02 µg/mL)
MFC (Trichoderma viride [29]): 16.4 µM (≈ 7.48 µg/mL)
MIC (Aspergillus niger [30]): 11 µM (≈ 5.02 µg/mL)
MIC (Aspergillus fumigatus [31]): 11 µM (≈ 5.02 µg/mL)
MFC (Aspergillus fumigatus [32]): 21.9 µM (≈ 9.99 µg/mL)

O=C1N/C(=N/c2nc(C34CC5CC(CC(C5)C3)C4)cs2)S/C1=C\c1cccc(Cl)c1
MFC (Aspergillus niger [1]): 21.9 µM (≈ 9.99 µg/mL)
MIC (Aspergillus versicolor [2]): 11 µM (≈ 5.02 µg/mL)
MFC (Aspergillus versicolor [3]): 21.9 µM (≈ 9.99 µg/mL)
MIC (Aspergillus flavus [4]): 16.4 µM (≈ 7.48 µg/mL)
MFC (Aspergillus flavus [5]): 21.9 µM (≈ 9.99 µg/mL)
MIC (Fulvia fulva [6]): 16.4 µM (≈ 7.48 µg/mL)
MFC (Fulvia fulva [7]): 21.9 µM (≈ 9.99 µg/mL)
MIC (Bacillus cereus [8]): 16.4 µM (≈ 7.48 µg/mL)
MBC (Bacillus cereus [9]): 21.9 µM (≈ 9.99 µg/mL)
MIC (Micrococcus flavus [10]): 11 µM (≈ 5.02 µg/mL)
MBC (Micrococcus flavus [11]): 21.9 µM (≈ 9.99 µg/mL)
MIC (Staphylococcus aureus [12]): 16.4 µM (≈ 7.48 µg/mL)
MBC (Staphylococcus aureus [13]): 43.8 µM (≈ 20 µg/mL)
MIC (Escherichia coli [14]): 21.9 µM (≈ 9.99 µg/mL)
MBC (Escherichia coli [15]): 43.8 µM (≈ 20 µg/mL)
MIC (Pseudomonas aeruginosa [16]): 21.9 µM (≈ 9.99 µg/mL)
MBC (Pseudomonas aeruginosa [17]): 43.8 µM (≈ 20 µg/mL)
MIC (Proteus mirabilis [18]): 43.8 µM (≈ 20 µg/mL)
MBC (Proteus mirabilis [19]): 65.7 µM (≈ 30 µg/mL)
MIC (Salmonella typhimurium [20]): 21.9 µM (≈ 9.99 µg/mL)
MBC (Salmonella typhimurium [21]): 43.8 µM (≈ 20 µg/mL)
MIC (Listeria monocytogenes [22]): 21.9 µM (≈ 9.99 µg/mL)
MBC (Listeria monocytogenes [23]): 43.8 µM (≈ 20 µg/mL)
MIC (Talaromyces funiculosus [24]): 21.9 µM (≈ 9.99 µg/mL)
MFC (Talaromyces funiculosus [25]): 21.9 µM (≈ 9.99 µg/mL)
MIC (Penicillium ochrochloron [26]): 5.5 µM (≈ 2.51 µg/mL)
MFC (Penicillium ochrochloron [27]): 11 µM (≈ 5.02 µg/mL)
MIC (Trichoderma viride [28]): 11 µM (≈ 5.02 µg/mL)
MFC (Trichoderma viride [29]): 21.9 µM (≈ 9.99 µg/mL)
MIC (Aspergillus niger [30]): 11 µM (≈ 5.02 µg/mL)
MIC (Aspergillus fumigatus [31]): 11 µM (≈ 5.02 µg/mL)
MFC (Aspergillus fumigatus [32]): 21.9 µM (≈ 9.99 µg/mL)
